Activity calls are given as the source filed them. No cut-off for these calls is given here. Where a SMILES comes first, the peptide text is derived from it. The star is where a group is joined. Cbz = O=C(OCc1ccccc1)*
What was measured:
B16-F1 = experiment: Antiproliferative activity against mouse B16-F1 cells assessed as inhibition of cell growth after 48 hrs by sulforhodamine B colorimetric assay; format: functional; conditions: B16-F1, 48 h
How it was run: (§1)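 Melanoma cells in DMEM with 5% FBS, 1% penicillin/streptomycin, 0.05% insulin; 5000 cells/well in U-bottom wells. After 12 h medium changed and compound added at 8 concentrations for 48 h; Taxol positive control, cells plus medium as negative control. Fixed with 10% TCA, stained with 0.4% SRB in 1% acetic acid 30 min RT, dye released with 10 mM Tris base, A490. Triplicate, ±SEM.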

[1] = target: T1, Calpain-1 catalytic subunit (Sus scrofa, UniProt P35750); experiment: Inhibition of mu-calpain in porcine erythrocyte using Suc-Leu-Tyr-AMC as substrate by microtiter plate assay based Dixon plot analysis
T1 sequence (P35750 whole entry): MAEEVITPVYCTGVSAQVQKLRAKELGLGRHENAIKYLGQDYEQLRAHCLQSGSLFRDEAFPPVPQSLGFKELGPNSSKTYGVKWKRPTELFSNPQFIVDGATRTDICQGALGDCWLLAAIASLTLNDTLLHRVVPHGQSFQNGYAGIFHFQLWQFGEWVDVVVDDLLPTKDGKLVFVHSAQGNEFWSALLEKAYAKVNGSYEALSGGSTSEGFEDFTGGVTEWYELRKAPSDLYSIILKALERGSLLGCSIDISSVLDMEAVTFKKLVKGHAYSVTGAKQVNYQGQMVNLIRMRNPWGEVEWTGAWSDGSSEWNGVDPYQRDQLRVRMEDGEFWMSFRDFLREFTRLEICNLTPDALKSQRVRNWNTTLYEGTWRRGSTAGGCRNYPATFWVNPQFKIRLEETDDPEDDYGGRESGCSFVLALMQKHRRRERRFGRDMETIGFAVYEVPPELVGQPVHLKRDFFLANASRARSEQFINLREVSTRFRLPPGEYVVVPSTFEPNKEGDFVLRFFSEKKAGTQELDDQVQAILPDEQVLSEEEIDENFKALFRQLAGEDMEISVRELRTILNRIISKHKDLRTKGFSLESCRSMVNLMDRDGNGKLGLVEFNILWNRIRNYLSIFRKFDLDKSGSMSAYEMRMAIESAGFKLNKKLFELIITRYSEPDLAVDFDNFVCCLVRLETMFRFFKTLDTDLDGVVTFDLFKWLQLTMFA
How it was run: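 Porcine erythrocyte µ-calpain (1 µg) in 50 mM Tris-HCl pH 7.4, 50 mM NaCl, 10 mM DTT, 1 mM EDTA, 1 mM EGTA, 5 mM CaCl2, with 0.2 mM or 1.0 mM Suc-Leu-Tyr-AMC and varying inhibitor in DMSO (2% total). Ki from Dixon plots of initial velocity (1/v vs inhibitor concentration), r above 0.95; no correction for slow binding or autolysis; mean of triplicates.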

A-375 = experiment: Antiproliferative activity against human A375 cells assessed as inhibition of cell growth after 48 hrs by sulforhodamine B colorimetric assay; format: functional; conditions: A-375, 48 h; how it was run: as §1
PC-3 = experiment: Antiproliferative activity against human PC3 cells assessed as inhibition of cell growth after 72 hrs by MTT assay; format: functional; conditions: PC-3, 72 h
How it was run: (§2)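 Cells seeded at 2,000–15,000/well, exposed to drug for 72 h at 37 °C, 5% CO2; untreated wells as negative control. MTT (5 mg/mL) added for the final 2–4 h; plates spun, formazan dissolved in DMSO, A595. Percent survival vs concentration fitted by nonlinear regression for IC50. Triplicate. PC3 grown in RPMI-1640, DU145 in EMEM, each with 10% FBS; DU145 tested at 1 and 2 µM.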

DU-145 [2] = experiment: Antiinvasive activity against human DU145 cells assessed as inhibition of cell invasion after 48 hrs by matrigel cell invasion assay; format: functional, cell-based
How it was run: (§3)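 DU-145 cells (20,000) seeded in serum-free medium with 1% BSA in upper chamber, 37 °C for 24 h; lower chamber 10% FBS as chemoattractant. Upper medium then replaced with serum-free medium with or without compound at 1.0, 1.5 or 2.0 µM. After 48 h, non-invading cells swabbed off; invading cells fixed, stained, counted. Triplicate; expressed as percentage of untreated cells.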

DU-145 [3] = experiment: Antiproliferative activity against human DU145 cells assessed as inhibition of cell growth at 1 to 2 uM after 72 hrs by MTT assay; format: functional, cell-based; how it was run: as §2
DU-145 [4] = experiment: Antiinvasive activity against human DU145 cells assessed as inhibition of cell invasion at 2 uM after 48 hrs by matrigel cell invasion assay; format: functional; conditions: DU-145, 48 h; how it was run: as §3

Structure (SMILES)	GI50 (B16-F1)	Ki [1]	GI50 (A-375)	GI50 (PC-3)	inhibition (DU-145 [2])	Activity (DU-145 [3])	inhibition at 2 µM (DU-145 [4])
CC(C)[C@H](NC(=O)OCc1ccccc1)C(=O)N[C@H](C=O)Cc1ccccc1 (Cbz-Val-Phe-aldehyde)	–	0.01 µM	–	–	–	–	–
CC(C)C[C@H](NC(=O)[C@@H](NS(=O)(=O)c1ccc(/N=N/c2ccccc2)cc1)C(C)C)C(=O)C(N)=O	18.7 µM	0.016 µM	22.2 µM	24.1 µM	Dose-dependent effect	inactive	80%
CC(=O)O[C@H]1C(=O)[C@@]2(C)[C@H]([C@H](OC(=O)c3ccccc3)[C@]3(O)C[C@H](OC(=O)[C@H](O)[C@@H](NC(=O)c4ccccc4)c4ccccc4)C(C)=C1C3(C)C)[C@]1(OC(C)=O)CO[C@@H]1C[C@@H]2O [PACLITAXEL]	0.02 µM	–	0.01 µM	0.03 µM	–	–	–
CC(C)C[C@@H](C=O)NC(=O)[C@@H]1CCCN1S(=O)(=O)c1ccc(/N=N/c2ccccc2)cc1	13.6 µM	0.273 µM	4.1 µM	5.6 µM	–	–	–

Continued, in another order:

GI50 (B16-F1)	Ki [1]	GI50 (A-375)	GI50 (PC-3)	Structure (SMILES)	inhibition (DU-145 [2])	Activity (DU-145 [3])	inhibition at 2 µM (DU-145 [4])
10.3 µM	0.014 µM	9.4 µM	23 µM	CC(C)C[C@@H](C=O)NC(=O)[C@@H](NS(=O)(=O)c1ccc(/C=C/c2ccccc2)cc1)C(C)C	–	–	–
17.2 µM	0.009 µM	16 µM	6.02 µM	CC(C)C[C@H](NC(=O)[C@@H](NS(=O)(=O)c1ccc(/C=C/c2ccccc2)cc1)C(C)C)C(=O)C(N)=O	–	–	–
13.7 µM	0.018 µM	12.9 µM	27.3 µM	CC(C)C[C@@H](C=O)NC(=O)[C@@H](NS(=O)(=O)c1ccc(/N=N/c2ccccc2)cc1)C(C)C	–	–	–

Source: ChEMBL document CHEMBL4622834, “Synthesis and antiproliferative activity of sulfonamide-based peptidomimetic calpain inhibitors” (Bioorg Med Chem, 2020)
